The target in experiment [1] is T1, 2-C-methyl-D-erythritol 2,4-cyclodiphosphate synthase (Burkholderia pseudomallei (strain K96243), UniProt Q63T71).
T1 sequence (Q63T71 whole entry): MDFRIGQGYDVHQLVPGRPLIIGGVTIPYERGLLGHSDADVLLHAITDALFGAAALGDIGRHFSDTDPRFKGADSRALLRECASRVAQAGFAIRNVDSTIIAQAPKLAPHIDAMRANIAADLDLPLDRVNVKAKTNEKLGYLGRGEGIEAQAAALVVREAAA
In words: Binding affinity to Burkholderia pseudomallei IspF at pH 7.4 measured by isothermal titration calorimetry method. To be noted: read-out: Kd(app). In a few lines:
(§1)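 ITC titration of BpIspF with ligand at 25 °C, run in buffer at pH 6.0, 7.4 or 8.0 as set by the line. Fits gave Kb, ΔG°, ΔH°, -TΔS° and stoichiometry. Ligand concentration was set from the tryptophan extinction coefficient. The pH 6.0/7.4 ratio compares the apparent Kd from these two runs.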
Background: ITC needs no label: the signal is the heat of the interaction.

The target of experiment [2] is T1, 2-C-methyl-D-erythritol 2,4-cyclodiphosphate synthase. As to the kind of experiment: Binding affinity to Burkholderia pseudomallei IspF at pH 6 measured by isothermal titration calorimetry method. To be noted: read-out: Kd(app). The method in brief:
as §1

The target is the same in experiment [3]. In words: Binding affinity to Burkholderia pseudomallei IspF at pH 8 measured by isothermal titration calorimetry method. To be noted: read-out: Kd(app). The method in brief:
as §1

Experiment [4] deals with T2, 2-C-methyl-D-erythritol 2,4-cyclodiphosphate synthase (Burkholderia pseudomallei (strain K96243)) (UniProt Q63T71).
T2 sequence (whole entry): T1 sequence (Q63T71 whole entry)
In words: Binding affinity to Burkholderia pseudomallei IspF assessed as change in free energy at pH 7.4 measured by isothermal titration calorimetry method. In a few lines: as §1

Experiment [5] concerns the target T2, 2-C-methyl-D-erythritol 2,4-cyclodiphosphate synthase (Burkholderia pseudomallei (strain K96243)). As to the kind of experiment: Binding affinity to Burkholderia pseudomallei IspF assessed as change in free energy at pH 6 measured by isothermal titration calorimetry method. The method in brief:
as §1

Experiment [6] has the same target. As to the kind of experiment: Binding affinity to Burkholderia pseudomallei IspF assessed as change in free energy at pH 8 measured by isothermal titration calorimetry method. The method in brief: as §1
The target is the same in experiment [7]. In words: Binding affinity to Burkholderia pseudomallei IspF assessed as change in enthalpy at pH 6 measured by isothermal titration calorimetry method. In a few lines: as §1
The target is the same in experiment [8]. As to the kind of experiment: Binding affinity to Burkholderia pseudomallei IspF assessed as change in enthalpy at pH 8 measured by isothermal titration calorimetry method. The method in brief: as §1
Experiment [9] has the same target. As to the kind of experiment: Binding affinity to Burkholderia pseudomallei IspF assessed as change in entropy at pH 6 measured by isothermal titration calorimetry method. In a few lines: as §1
For experiment [10] the target is unchanged. As to the kind of experiment: Binding affinity to Burkholderia pseudomallei IspF assessed as change in entropy at pH 8 measured by isothermal titration calorimetry method. In a few lines:
as §1

Experiment [11] shares this target. As to the kind of experiment: Ratio of apparent Kd for Burkholderia pseudomallei IspF at pH 6 to apparent Kd for Burkholderia pseudomallei IspF at pH 7.4. The method in brief:
as §1

Experiment [12] addresses T3, 2-C-methyl-D-erythritol 2,4-cyclodiphosphate synthase (Escherichia coli (strain K12), UniProt P62617).
T3 sequence (P62617 whole entry): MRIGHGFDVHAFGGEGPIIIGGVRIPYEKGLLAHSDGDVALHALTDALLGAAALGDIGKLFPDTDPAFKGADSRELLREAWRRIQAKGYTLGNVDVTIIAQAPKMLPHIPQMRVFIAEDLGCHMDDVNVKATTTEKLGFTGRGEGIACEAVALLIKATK
As to the kind of experiment: Binding affinity to Escherichia coli IspF at pH 7.4 measured by isothermal titration calorimetry method. To be noted: read-out: Kd(app).

Experiment [13] concerns the target T4, 2-C-methyl-D-erythritol 2,4-cyclodiphosphate synthase (Escherichia coli (strain K12)) (UniProt P62617).
T4 sequence (whole entry): T3 sequence (P62617 whole entry)
As to the kind of experiment: Binding affinity to Escherichia coli IspF assessed as change in free energy at pH 7.4 measured by isothermal titration calorimetry method.

Experiment [14] has as its target T2, 2-C-methyl-D-erythritol 2,4-cyclodiphosphate synthase (Burkholderia pseudomallei (strain K96243)). As to the kind of experiment: Binding affinity to Burkholderia pseudomallei IspF by STD NMR analysis.
Experiment [15] shares this target. In words: Binding affinity to Burkholderia pseudomallei IspF assessed as change in enthalpy at pH 7.4 measured by isothermal titration calorimetry method. In a few lines: as §1
For experiment [16] the target is unchanged. In words: Binding affinity to Burkholderia pseudomallei IspF assessed as change in entropy at pH 7.4 measured by isothermal titration calorimetry method. In a few lines: as §1

The results in this text go back to ChEMBL document CHEMBL4808218, “Structural and biophysical characterization of the Burkholderia pseudomallei IspF inhibitor L-tryptophan hydroxamate” (Bioorg Med Chem Lett, 2021).

Active and inactive are the calls of the source. The calls are words filed in the database; no cut-off is given here.

On to `N[C@H](Cc1c[nH]c2ccccc12)C(=O)O` [D-TRYPTOPHAN], for which the Kd in experiment [1] was more than 1000 µM.
Consider `N[C@@H](Cc1c[nH]c2ccccc12)C(=O)O` [TRYPTOPHAN], for which the Kd in experiment [1] is more than 1000 µM.
Regarding `N[C@@H](Cc1c[nH]c2ccccc12)C(=O)NO`, the Kd in experiment [1] came out at 36 µM; in [2], 848 µM; in experiment [3], 24 µM; in experiment [12] it was 22 µM. For the same compound, the deltaG was -6.1 kcal/mol in experiment [4], -4.19 kcal/mol in [5], -6.29 kcal/mol in [6] and -6.4 kcal/mol in experiment [13]. The deltaH in [7] was 1.1 kcal/mol; in experiment [8], -8.3 kcal/mol. Further, the -TdeltaS is -5.2 kcal/mol in experiment [9] and 2 kcal/mol in experiment [10]. Also, the Ratio in [11] came out at 25. In addition, the result in experiment [14] was Active.
Take `CC(C)=CCC/C(C)=C/COP(=O)(O)OP(=O)(O)O`: the outcome in [14] was inactive.
`N[C@H](Cc1c[nH]c2ccccc12)C(=O)NO`: the Kd in experiment [1] turned out to be 64 µM. For the same compound, the deltaG in experiment [4] was -5.7 kcal/mol. Further, the deltaH in experiment [15] is -6.65 kcal/mol. Besides, the -TdeltaS in [16] is 0.9 kcal/mol.
